# UPR CHOP act – activators of apoptotic arm of unfolded protein response (CHOP); CHO-CHOP luciferase reporter, UPR activation, luminescence; percent of tunicamycin response over DMSO baseline; activation, % at 10 µM; 330,000 tested, 0.34% active;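 active = at 10 µM dose, activation of 40% or more, normalized to positive control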;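 also: 100% = tunicamycin at 10 µg/mL and 0% = DMSO alone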
#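 measured by = luciferase luminescence | assay system = CHO-CHOP cells, stable luciferase reporter of PERK-eIF2a-CHOP signalling | amount = 500 reporter cells seeded per well | timing = 6 h compound exposure at 37 °C after overnight seeding | controls = positive tunicamycin 10 µg/mL, negative DMSO alone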
# GAA850 FXN act – frataxin GAA850 promoter activation. 360,000 tested, 0.56% active. activation, % at 6 µM. AID 540364. HEK293 lucGAA850 FXN promoter luciferase reporter, 24 h; percent of 10 µM SAHA response;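 active = activation above the average of all compounds screened plus 3 SD, cutoff fixed separately per campaign, cut at about 7.5% in these data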;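 also: 0% = DMSO wells and 100% = 10 µM SAHA wells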
# UPR XBP1 act – adaptive UPR (XBP1) activation; CHO-XBP1 luciferase reporter, IRE1-XBP1 UPR activation, luminescence; percent of tunicamycin response, DMSO as zero; activation, % at 20 µM; 330,000 tested, 0.33% active;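 active = versus positive control, 20 µM dose yields 30% or more activation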;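 also: 100% = tunicamycin at 10 µg/mL and 0% = DMSO only wells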
#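 Test system: CHO-XBP1 luciferase reporter cells | Buffer or medium: Serum-containing F12 medium, 10% FBS | Schedule: 6 h compound exposure at 37 °C, 5% CO2 | Detection: Steady-Glo luciferase glow luminescence, 10 min after reagent addition | Read-out basis: Activation, % of tunicamycin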
# CHOP inhibitor – inhibitors of CHOP induction in ER stress response | CHO-K1 CHOP-promoter luciferase, tunicamycin-induced, 15-18 h | inhibition, % at 10 µM | 220,000 tested, 3.8% active | AID 2732;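 active = compounds that reduced the stress-induced luciferase reporter signal by more than about 70% of percent inhibition, limit read from the data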;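 also: 0% = tunicamycin plus vehicle and 100% = wells without tunicamycin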
# UPR XBP1 confirm – adaptive UPR (XBP1) activation, confirmed. shares compounds with UPR XBP1 act. CHO-XBP1 IRE1-XBP1 luciferase reporter, luminescence. activation, % at 20 µM. 1,000 tested, 63% active;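 active = reporter signal at least 30% of the positive control's activation in two or more of four replicate wells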;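 also: plate controls were DMSO negative control for no effect and tunicamycin 10 µg/mL positive control for full effect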
# An asterisk follows results filed as active; . = no result given. Only a selection was taken, and hits are over-represented in it overall.
SMILES,UPR CHOP act,GAA850 FXN act,UPR XBP1 act,CHOP inhibitor,UPR XBP1 confirm
COc1ccc(N2CCN(c3cc(C(=O)Nc4cc(OC)c(OC)c(OC)c4)ncn3)CC2)cc1OC,.,-3,.,.,.
CCOC(=O)c1c(CSc2nc(C)cc(C)c2C#N)n(C)c2cc(Br)c(OC(C)=O)cc12,1,1,4,1,.
COC(=O)c1c(C)oc2ccc(N(C(=O)Oc3ccccc3)S(=O)(=O)c3ccc(Cl)c([N+](=O)[O-])c3)cc12,4,2,32*,83*,139*
Cc1cc(C)cc(NC(=O)Cn2c(=O)oc3cc(S(=O)(=O)N4CCC(C)CC4)ccc32)c1,0,-1,32*,72*,1
Cc1ccc(Cn2c(=N)n(CC(=O)c3ccc([N+](=O)[O-])cc3)c3ccccc32)cc1,15,-1,67*,9,18
CCCCCCN1C[C@@H](n2cc(C3CC3)nn2)[C@H](O)C[C@@H]1c1ccc(OC)cc1,.,1,.,.,.
Cc1ccccc1C(=O)O/N=C(\N)c1ccccc1,-9,-2,-11,.,.
Cc1cc(N2CCN(C)CC2)ccc1NC(=O)c1c2c(nc3ccccc13)CCN(Cc1ccccc1)C2,15,-5,42*,-40,12
COc1ccc(/C=N\NC(=O)c2cc(O)c(O)c(O)c2)cc1COc1ccc(C(=O)OCC(C)C)cc1,5,-2,41*,.,25
CCCCNc1c(-c2ccc(SC(C)CC)cc2)nc2cnccn12 (configuration not stated),4,4,57*,.,50*
COc1ccc(N(CC(=O)Nc2c(C)n(C)n(-c3ccccc3)c2=O)S(=O)(=O)c2ccccc2)cc1OC,1,1,90*,0,1
COC(=O)C1=C(C)NC(C)=C(C(=O)OC)C1C(=O)OCC(=O)NC1CCCCC1C (configuration not stated),.,-1,.,.,.
ClC(Cl)(Cl)c1nc2ccccc2n2nncc12,-1,6,31*,.,22
CC1(C(=O)NS(C)(=O)=O)CCN1C(=O)C/C=C/c1ccccc1 (configuration not stated),.,-1,.,.,.
Cc1cccc2cc(C(c3nnnn3Cc3ccccc3)N3CCCc4ccccc43)c(=O)[nH]c12 (configuration not stated),11,3,76*,77*,28*
C=CCC[C@H](Cc1ccc(F)cc1)C(=O)OC[C@@H](Cc1c[nH]c2ccccc12)NC(=O)[C@H](CC=C)CC(=O)N(CCO)Cc1ccccc1,23,-9,-5,.,.
CN(C)c1ccc(/C=N/NC(=O)c2nnn(-c3nonc3N)c2CN2CCCCCC2)cc1,24,3,59*,.,20
CC(=O)O[C@H]1[C@@H](O)[C@H](O)[C@H](Oc2c(O)c(C)c3c4c2[C@@H](C)CC[C@@H]4[C@@H](C)C[C@H]3C=C(C)C)O[C@H]1C,5,1,47*,.,21
O=C(CSCc1ccc(Cl)cc1)Nc1ccc(-c2nnc(-c3ccccc3)o2)cc1,28,-1,107*,67,72*
CC(=O)Nc1cc(-c2cccc(NS(C)(=O)=O)c2)cn2c(-c3ccc(F)c(Cl)c3)cnc12,.,-1,.,.,.
O=C1c2cccc3cccc(c23)C(=O)N1Nc1ccccc1,-2,4,6,13,.
C=CCn1c(NCCc2ccccc2)nc2c1c(=O)n(C)c(=O)n2C,2,1,6,43,.
COc1ccc(Cl)cc1-c1cc(C(=O)Nc2ccc(Br)cc2)[nH]n1,.,0,.,.,.
Cc1csc(NC(=O)CSc2ccc(-c3ccccn3)nn2)n1,1,2,-2,13,.
OC[C@@H]1CN(Cc2ccccc2)C[C@H](n2cnc3c(NCc4ccncc4)ncnc32)O1,.,-2,.,.,.
SMILES,UPR CHOP act,GAA850 FXN act,UPR XBP1 act,CHOP inhibitor,UPR XBP1 confirm
NC(=O)c1nsc(C(=O)N(c2ccc(F)cc2)C(C(=O)NCC2CCCO2)c2c[nH]c3ccccc23)c1N (configuration not stated),1,2,1,.,.
Cc1ccc(-c2nnn(CC(=O)Nc3ccc(S(=O)(=O)N4CCC(C)CC4)cc3)n2)cc1,4,0,44*,-26,56*
CC(C)C(=O)N(c1cc2sc(=O)oc2c2ccccc12)S(=O)(=O)c1cccs1,24,4,48*,69,49*
COc1ccc2[nH]c3c(c2c1)CCN1C(=O)C(CC(=O)NC/C=C(\C)CCC=C(C)C)C[C@H](C(=O)N2CCOCC2)[C@@]31CCC1CCCC1 (some centres not stated),8,-2,47*,.,58*
COc1cc(OC)c(/C=N/NC(=O)c2ccncc2)cc1Br,-1,1,-1,10,.
O=C(/C=C/c1cccc(Cl)c1)Nc1ncccn1,4,1,3,17,.
O=C(NC(=Nc1nc2ccccc2o1)NC(=O)c1ccccc1)c1ccccc1,12,1,32*,61,29
CCCCNC(=O)C1(C)CCCCN1C(=O)c1cc(-c2ccccc2)cs1 (configuration not stated),.,-2,.,.,.
O=[N+]([O-])c1ccc(N2CCN(Cc3ccccc3)CC2)c2c1no[n+]2[O-],.,-10,.,.,.
COC(c1ccccc1)(c1ccccc1)C(Oc1nccc(C)n1)C(=O)O (configuration not stated),-1,1,137*,.,1
COc1ccc(/C=N/n2c(-c3ccccc3)n[nH]c2=S)cc1,2,1,-4,.,.
O=c1cc(CN2CCN(c3ccc(F)cc3)CC2)c2cc3c(cc2o1)CCCC3,35,1,100*,-16,96*
Cc1c(CN(C)C(=O)C2CCC(=O)N(Cc3ccccc3F)C2)[nH]c2ccccc12 (configuration not stated),.,-1,.,.,.
CC1(C)C[C@H](O)[C@]2(CO)[C@H](O)C[C@]3(C)C(=CCC4[C@@]5(C)CC[C@H](O)C(C)(C)C5CC[C@]43C)[C@@H]2C1 (some centres not stated),39,-3,146*,.,73*
N#Cc1c(-c2ccc3c(c2)OCO3)ccn2nc(-c3cccc(C(F)(F)F)c3)nc12,14,1,53*,51,50*
COc1ccc([C@H]2C[C@@H](O)[C@H](n3cc(C4CC4)nn3)CN2C(=O)C2CCCCC2)cc1,.,-2,.,.,.
COc1ccc(C(=O)N/N=C/c2ccccc2OC(=O)c2ccccc2)cc1,2,6,51*,.,30
N#Cc1cc2c(nc1SCC(=O)Nc1sc3c(c1C#N)CCC3)CCCC2,7,-1,51*,-61,30*
Cc1ccc2c(=O)n3c(nc2c1)C(Cc1ccc(O)cc1)NC(=O)c1cccnc1-3 (configuration not stated),.,1,.,.,.
CC/C(=N/Nc1ccccc1)c1cnnc(-c2ccccc2)n1,4,0,69*,40,10
COc1cc(C(=O)N/N=C/c2ccsc2C)cc(OC)c1OC,-1,4,30*,-59,17
Cc1nnc(N2CCCC(C(=O)Nc3cc(F)ccc3F)C2)c2nn(-c3ccccc3)c(C)c12 (configuration not stated),5,-11,41*,.,0
COc1ccc(N(C(=O)Cn2nnc(-c3ccccc3F)n2)C(C(=O)NCC2CCCO2)c2ccc(Cl)cc2)cc1 (configuration not stated),4,1,41*,-20,3
CC1(C(=O)NS(=O)(=O)C2CC2)CCN(C(=O)c2ccc(F)c(Cl)c2)C1 (configuration not stated),.,-1,.,.,.

# From PubChem BioAssay
